Assay results gathered from unrelated publications.
Compare with care: the assays were run in different laboratories.
Target: Serine/threonine-protein kinase 24 (STK24, Homo sapiens, UniProt Q9Y6E0)

Cn1nc(C(=O)NCc2ccc(C(=O)O)cc2)cc1-c1ccc2[nH]ccc2c1 has a remaining binding of 97% (cell-free assay, competition with immobilised ligand; 0.1 µM).
For COc1cnc(Nc2cccc(S(N)(=O)=O)c2)nc1N1CCN(c2ccccc2)C(=O)C1, the remaining binding was 97% (binding, competition with immobilised ligand; 1 µM).
O=C(NCC1CCOCC1)c1n[nH]cc1NC(=O)c1c(F)cccc1F gave a remaining binding of 89% (binding, competition with immobilised ligand; 1 µM).
CCCCN(CCCC)C(=O)CN1C[C@@H](c2cc(OC)c3c(c2)OCO3)[C@H](C(=O)O)[C@H]1CC(C)(C)CCC gave a remaining binding of 93.9% (cell-free assay, competition with immobilised ligand; 1 µM).
For CN(CCCC(F)(F)F)c1nccc(-c2cnn3ncccc23)n1, the remaining binding was 100% (binding; 1 µM).
O=C(c1ccc(Nc2nccc(-c3cc4ccccc4s3)n2)cc1)N1CCC(N2CCCC2)CC1 gave a remaining binding of 83% (binding, competition with immobilised ligand; 1 µM).
Nc1ncc2c(n1)-c1c([nH]c3ccc(C#CC4CC4)cc13)CCCC2 gave a remaining binding of 80% (binding, competition with immobilised ligand; 1 µM).
Cc1cnn2ncc(-c3ccnc(N(C)C)n3)c2c1 gave a remaining binding of 98% (binding; 1 µM).
CCS(=O)(=O)c1cc2cc(C[C@](O)(CC(C)(C)c3ccc(F)cc3C(N)=O)C(F)(F)F)[nH]c2cn1 gave a remaining binding of 86% (cell-free assay, competition with immobilised ligand; 1 µM).
The remaining binding of COc1ncc2cc3ccccc3nc2c1C#N is reported as 97% (cell-free assay, competition with immobilised ligand; 5 µM).
The remaining binding of C[C@H](c1cccc(C#N)c1)n1cc(Cl)cc(C(N)=O)c1=N is reported as 89% (cell-free assay, competition with immobilised ligand; 1 µM).
For N[C@@H]1CCN(c2nccc(-c3cnn4ncccc34)n2)C1, the remaining binding was 100% (binding; 1 µM).
c1cncc(-c2cccc(Nc3nccc(NC4CCCCC4)n3)c2)c1 has a remaining binding of 93% (binding, competition with immobilised ligand; 10 µM).
The remaining binding of CC1CCCN1c1nccc(-c2cnn3ncccc23)n1 (stereo not shown) is reported as 100% (binding; 1 µM).
For O=C(NCCCN1CCOCC1)c1ccc(Nc2ncc(Cl)c(-c3ccc(Cl)s3)n2)cc1, the remaining binding was 17% (binding, competition with immobilised ligand; 1 µM).
CN(C(=O)c1ccccc1)c1cc(N(C)c2ccc3c(c2)CCc2ccc(C(=O)NCCN4CCOCC4)cc2C3=O)ccc1F has a remaining binding of 100% (cell-free assay, competition with immobilised ligand; 1 µM).
With F[C@@H]1CCN(c2nccc(-c3cnn4ncccc34)n2)C1 the remaining binding was 93% (binding; 1 µM).
With O=C(NCCCN1CCOCC1)c1ccc(Nc2nccc(-c3cc4ccccc4s3)n2)cc1 the remaining binding was 39% (binding, competition with immobilised ligand; 1 µM).
FC(F)(F)c1ccc2c(c1)nc(-c1cccnc1)n2C1CC1 has a remaining binding of 100% (cell-free assay, competition with immobilised ligand; 1 µM).
